GPR7 antagonist: GPR7 receptor antagonists, primary screen, cell-based, fluorescence, single concentration; inhibition, % at 4.4 µM; Neuropeptides B/W receptor type 1 (Homo sapiens), P48145; GPR7-expressing cells, fluorescence antagonist assay; AID 1861, 2009; hit rate 1.1% among 290,000; in the data active means inhibition above about 16%, passing the limit was not always enough;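 further: cells stimulated with the agonist NPW; 0% = agonist with vehicle and 100% = vehicle without agonist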
Target sequence (P48145 whole entry, looked up): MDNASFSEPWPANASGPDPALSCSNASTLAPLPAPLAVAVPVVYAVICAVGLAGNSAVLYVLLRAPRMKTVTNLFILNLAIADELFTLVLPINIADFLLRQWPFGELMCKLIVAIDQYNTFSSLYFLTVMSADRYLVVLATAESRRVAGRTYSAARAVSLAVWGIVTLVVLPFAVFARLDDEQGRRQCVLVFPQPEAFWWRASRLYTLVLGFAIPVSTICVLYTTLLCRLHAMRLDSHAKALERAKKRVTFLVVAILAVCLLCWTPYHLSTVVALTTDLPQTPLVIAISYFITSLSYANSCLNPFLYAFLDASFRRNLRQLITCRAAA
OX1R antag-1: OX1R (HCRTR1) antagonists, primary screen, fluorescence, CHO/OX1R cells, Fluo-8 calcium, orexin A. Orexin/Hypocretin receptor type 1 (Homo sapiens), O43613. Fluo-8 calcium fluorescence. inhibition, % at 5 µM. hit rate 0.43% among 330,000. AID 434989, 2010;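 active means inhibition above its plate's threshold, mean inhibition of all tested compounds on the plate plus 3 SD, cut at about 37% in these data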;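 further: 0% = orexin A challenge wells and 100% = SB-334867-A antagonist wells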
CHO parental Ca: ATP-evoked calcium signal inhibitors, parental CHO, primary screen, counter-screen for OX1R antagonist project, cell-based, fluorescence, Fluo-8 calcium dye; hit rate 0.63% among 330,000; AID 463079, 2010; parental CHO-K1, ATP-induced calcium, Fluo-8 fluorescence; inhibition, % at 5.6 µM;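 active means inhibition above that plate's mean sample inhibition plus 3 SD, cut at about 26% in these data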;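 further: 0% = ATP-challenged DMSO wells and 100% = DMSO wells without ATP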
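Material: parental CHO cells / Compound: single nominal dose of 5.6 µM per compound / Signal: Fluo-8 fluorescence / Replicates: singlicate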
GalR3 antagonist: GalR3 antagonists in HEK293 cells, primary screen, cell-based, fluorescence readout | Galanin receptor type 3 (Homo sapiens), O60755 | HEK293 GalR3-CNG cAMP membrane potential fluorescence; galR3 body fused to GalR1 C-terminus | inhibition, % at 3 µM | hit rate 0.44% among 360,000 | AID 651719, 2012;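 active means inhibition above the screen-wide average plus 3 SD, cut at about 13% in these data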;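 further: forskolin and galanin both at EC90 stimulate the cells; cAMP rise reported by CNG channel membrane potential dye signal; 0% = forskolin plus galanin with DMSO and 100% = forskolin alone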
Target sequence (O60755 1-299 limits assumed): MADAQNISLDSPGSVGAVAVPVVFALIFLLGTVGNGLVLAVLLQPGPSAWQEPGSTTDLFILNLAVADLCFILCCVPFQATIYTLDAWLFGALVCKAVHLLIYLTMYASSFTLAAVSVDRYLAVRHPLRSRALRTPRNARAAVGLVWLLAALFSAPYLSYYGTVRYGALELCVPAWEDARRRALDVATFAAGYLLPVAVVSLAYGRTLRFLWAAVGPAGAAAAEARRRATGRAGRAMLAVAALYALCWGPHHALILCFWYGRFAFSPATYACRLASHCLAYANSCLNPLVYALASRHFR
OX1R antag-2: antagonists of human orexin 1 receptor (OX1R) | Orexin/Hypocretin receptor type 1 (Homo sapiens), O43613 | OX1R-expressing cells, FRET antagonist read-out | inhibition, % at 6.6 µM | hit rate 1.8% among 330,000 | AID 485270, 2010; in the data active means inhibition mostly above about 38%, no sharp cut-off; inactive means mostly below about 40%;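 further: 0% = agonist challenge alone and 100% = reference antagonist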
GalR3 antag conf: GalR3 antagonist hit confirmation, cell-based, fluorescence, triplicate. shares compounds with GalR3 antagonist. HEK293 GalR3 CNG cAMP biosensor, membrane potential fluorescence; galR3 fused to GalR1 carboxy tail; challenged with forskolin and galanin at EC90. inhibition, % at 3 µM. hit rate 59% among 1,600;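 active means inhibition above the primary screen's cutoff, the mean inhibition of all screened compounds plus 3 SD, cut at about 13% in these data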;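 further: 0% = forskolin plus galanin and 100% = forskolin alone with DMSO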
CNG parental: nonspecific cAMP agonists in parental HEK-CNG cells, counter-screen for GalR3 antagonist project, cell-based, fluorescence, high throughput; AID 652268, 2013; shares compounds with GalR3 antagonist; activation, % at 3 µM; hit rate 10% among 1,600; HEK293-CNG parental cells, cAMP membrane potential fluorescence; normalised: DMSO wells 0%, forskolin wells 100%; in the data active means activation above about 1.3%
* marks the source's active call; other numbers are inactive results; . = no result shown. Compounds with a hit are over-represented: about 3.1% of the library has one in this group of screens.

SMILES | GPR7 antagonist | OX1R antag-1 | CHO parental Ca | GalR3 antagonist | OX1R antag-2 | GalR3 antag conf | CNG parental
CC(=O)c1cccc(NC(=O)C2CC(=O)N(Cc3ccccc3)C2)c1 (centres undefined) | -10 | -18 | 8 | -5 | 8 | . | .
O=C1C(=O)N(CCCN2CCOCC2)C(c2ccc(F)cc2)/C1=C(/O)c1ccccc1 (centres undefined) | -14 | -5 | -7 | -11 | -10 | . | .
COc1ccc(-c2cc(NC=O)c3ncc(-c4ccc(OC)c(OC)c4)n3c2)c(OC)c1 | . | . | . | 44* | . | 25* | 1
COc1cccc(Cn2nc(C(=O)O)c3ccccc3c2=O)c1 | -12 | -29 | -2 | 19* | 24 | 16* | 0
CCCOc1ccc(Cn2c(=O)oc3ccc(C)cc32)cc1OC | 7 | -30 | -11 | 14* | 8 | 0 | 0
Nc1ncnc2c1ncn2[C@@H]1O[C@H](CO)[C@@H](O)[C@H]1O | -25 | -1 | -2 | 112* | 16 | -20 | 5.8*
COc1ccc([C@H]2C=C(C(=O)O)O[C@@H](OCCCCO)C2)cc1 | . | -1 | -6 | 17* | 32 | -1 | 0
c1ccc2c(c1)nc(NCCN1CCOCC1)c1nncn12 | -17 | -3 | -5 | . | 5 | 8 | 0
COC(=O)c1cc2c(c3c4cc(F)ccc4n(S(=O)(=O)c4cccc(C)c4)c13)C(=O)N(Cc1ccccc1OC)C2 | . | . | . | -4 | . | . | .
O=C(O)CSc1ncnc2nc[nH]c12 | -7 | 7 | 2 | -5 | 8 | . | .
CCCCC[n+]1cccc2c3ccccc3ccc21 | 12 | -22 | -3 | -2 | 46 | . | .
CC(C)CSc1nnc2c(n1)[nH]c1ccccc12 | 0 | -9 | -4 | -1 | 10 | . | .
CC(=O)c1ccc(N2CCN(C(=S)Nc3ccc(Oc4ccccc4)cc3)CC2)cc1 | 24* | 52* | 45* | 82* | 52 | 97* | -1
CCCCC[C@@H](/C=C/C1C(=O)C=C[C@H]1C/C=C\CCCC(=O)O)OC(C)=O (some centres undefined) | . | . | . | 100* | . | 98* | 0
CCOc1ccc(-c2c[n+]3c(n2-c2ccccc2)CCCCC3)cc1 | 25* | -19 | 3 | 56* | 12 | 71* | 0
CN1C/C(=C/c2cccnc2)C(=O)/C(=C/c2cccnc2)C1 | -3 | -12 | -6 | 7 | 18 | . | .
Nc1nc(-c2ccc3c(c2)OCCO3)cs1 | -15 | -18 | -16 | 23* | 27 | 29* | 0
COc1ccc(CC(=O)Nc2oc(-c3ccccc3)c(-c3ccccc3)c2C#N)cc1OC | -12 | -12 | -13 | -7 | 33 | . | .
Cc1cc(NC(=O)Cn2nc(-c3cccs3)ccc2=O)cc(C)c1Br | -4 | -16 | -9 | -6 | 14 | . | .
C=CCc1cccc(CNc2cnc3ccccc3c2)c1O | 7 | 21 | 72* | 60* | 49 | 90* | -1
CCN1C(=O)[C@H]2[C@@H](c3ccc(C(F)(F)F)cc3)N[C@]3(CCCN(Cc4ccc(Cl)cc4)C3=O)[C@H]2C1=O | . | . | . | -5 | . | . | .
COc1ccc(NC(=O)Cc2ccc(Cl)c(Cl)c2)cn1 | 5 | -25 | -14 | -7 | 5 | . | .
Cc1ccc(S(C)(=O)=NC(=O)NC(=O)c2c(Cl)cccc2Cl)cc1 (centres undefined) | 3 | 1 | -11 | 1 | 10 | . | .
COc1cc2c(cc1OC)-c1cc(NC3CCCCC3)nc(=O)n1CC2 | -13 | -22 | -24 | 44* | 14 | 33* | 0
CSc1cccc(NC(=O)c2ccc(CN3CCc4ccccc4C3)cc2)c1 | 19 | -32 | -13 | 47* | -5 | 104* | 0
SMILES | GPR7 antagonist | OX1R antag-1 | CHO parental Ca | GalR3 antagonist | OX1R antag-2 | GalR3 antag conf | CNG parental
O=C(Nc1cc2nn(-c3ccccc3)nc2cc1Cl)c1ccco1 | -18 | -15 | -3 | 1 | 21 | . | .
Cc1cc(C(=O)NC2CCCc3c2cnn3-c2ccc(C)c(C)c2)n(C)n1 (centres undefined) | 10 | 12 | 45* | 99* | 43 | 105* | 0
S=c1[nH]nc(-c2cc(-c3ccccc3)n[nH]2)n1/N=C/c1ccccc1 | -13 | -1 | -15 | -5 | 12 | . | .
O=Nc1c(O)[nH]c2ccc(F)cc12 | -12 | 0 | 3 | -3 | 15 | . | .
CCc1ccc(N=C2NC(=O)/C(=C/c3cc(OC)c(O)c(OC)c3)S2)cc1 | -15 | . | . | -3 | . | . | .
COc1ccccc1-c1cc(NC=O)c2ncc(-c3ccc(S(C)(=O)=O)cc3)n2c1 | . | . | . | 14* | . | 30* | 1
O=C(Nc1ccc2c(c1)OCCO2)C1CCCN1S(=O)(=O)c1cccc2cccnc12 (centres undefined) | -14 | -18 | -9 | 3 | 16 | . | .
O=[N+]([O-])c1ccccc1-c1cc(-c2cc(Cl)ccc2O)n[nH]1 | 3 | 17 | 28 | 19* | 23 | -2 | -2
CCOc1cc(S(=O)(=O)NCc2ccncc2)ccc1Cl | 9 | 14 | 38* | 102* | 26 | 126* | -1
COc1cccc(/C=N/Nc2ncnc(Cl)c2N)c1O | -1 | -1 | -3 | -5 | 54 | . | .
COc1cc2c(cc1OC)CN(c1ccc(-c3ccccc3OC)nn1)CC2 | -15 | -19 | -5 | . | 34 | . | .
COCc1ccc(C(=O)N2CCCC(C(=O)c3ccc(SC)cc3)C2)s1 (centres undefined) | -2 | -25 | -1 | -4 | 22 | . | .
N#CCSc1nc2ccccc2c(=O)n1CCCC(=O)NCC1CCCO1 (centres undefined) | -8 | -14 | -15 | -1 | 19 | . | .
COc1ccc(-c2cnc3c(NC=O)cc(-c4ccccc4)cn23)cc1OC | . | . | . | 44* | . | 15* | 1
COc1ccc(NC(=O)Nc2ccc3oc(C)nc3c2)cc1 | 8 | -19 | -15 | -1 | 16 | . | .
COc1ccccc1NC(=O)c1ccccc1NS(=O)(=O)c1cccs1 | 7 | -21 | -10 | -2 | 35 | . | .
COc1ccc(OCC(O)CNC(=O)c2ccc(OC)cc2)cc1 (centres undefined) | -7 | -15 | -10 | 14* | 13 | 4 | 0

Source: PubChem (The Scripps Research Institute Molecular Screening Center)
